The source made the active and inactive calls. No cut-off for these calls is given here. Where a SMILES comes first, the peptide text is derived from it.
Key:
BCL2L1/BAD = BCL2L1/BAD (Homo sapiens, UniProt Q07817); assay: Inhibition of BAD/His-SUMO tagged BCL-XL (1 to 209 residues; missing 27 to 82 residues) (unknown origin) overexpressed in Escherichia coli BL21 protein-protein interaction by fluorescence anisotropy competition assay
Outline: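 Final conditions: 200 nM BCL-xL, 50 nM tracer, 20 mM Tris, 150 mM NaCl, pH 7.6, 20 °C, with peptide titrated. Tracer Kd for BCL-xL was determined beforehand by direct titration (6 nM-125 μM protein).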

[1] = target: Induced myeloid leukemia cell differentiation protein Mcl-1/BH3-interacting domain death agonist (Homo sapiens) (UniProt Q07820+P55957); assay: Inhibition of BID/MCL-1 interaction (unknown origin) by fluorescence anisotropy competition assay; format: protein assay
Chain of Induced myeloid leukemia cell differentiation protein Mcl-1/BH3-interacting domain death agonist (Homo sapiens) (P55957 whole entry, looked up, the tested form may be a part): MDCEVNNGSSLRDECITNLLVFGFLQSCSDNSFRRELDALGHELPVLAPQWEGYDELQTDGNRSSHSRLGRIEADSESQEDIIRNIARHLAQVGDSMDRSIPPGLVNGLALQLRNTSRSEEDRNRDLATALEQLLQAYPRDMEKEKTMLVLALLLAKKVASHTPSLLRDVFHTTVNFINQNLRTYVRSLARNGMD
Chain of Induced myeloid leukemia cell differentiation protein Mcl-1/BH3-interacting domain death agonist (Homo sapiens) (Q07820 whole entry, looked up, the tested form may be a part): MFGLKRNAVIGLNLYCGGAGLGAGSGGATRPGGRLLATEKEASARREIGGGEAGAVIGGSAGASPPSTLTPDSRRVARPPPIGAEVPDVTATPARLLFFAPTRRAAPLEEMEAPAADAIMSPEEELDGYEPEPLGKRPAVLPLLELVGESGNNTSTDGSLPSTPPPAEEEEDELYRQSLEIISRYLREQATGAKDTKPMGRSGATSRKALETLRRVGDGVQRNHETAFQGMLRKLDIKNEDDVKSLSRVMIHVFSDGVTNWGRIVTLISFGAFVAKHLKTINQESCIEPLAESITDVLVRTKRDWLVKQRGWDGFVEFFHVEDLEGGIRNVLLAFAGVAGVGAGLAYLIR

Chain of BCL2L1/BAD (Q92934 whole entry, the tested form may be a part): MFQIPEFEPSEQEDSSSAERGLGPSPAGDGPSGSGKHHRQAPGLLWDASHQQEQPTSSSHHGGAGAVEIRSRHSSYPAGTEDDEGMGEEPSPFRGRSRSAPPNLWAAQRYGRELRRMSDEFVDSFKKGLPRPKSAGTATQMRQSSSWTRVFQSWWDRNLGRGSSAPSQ
Chain of BCL2L1/BAD (Q07817 whole entry, the tested form may be a part): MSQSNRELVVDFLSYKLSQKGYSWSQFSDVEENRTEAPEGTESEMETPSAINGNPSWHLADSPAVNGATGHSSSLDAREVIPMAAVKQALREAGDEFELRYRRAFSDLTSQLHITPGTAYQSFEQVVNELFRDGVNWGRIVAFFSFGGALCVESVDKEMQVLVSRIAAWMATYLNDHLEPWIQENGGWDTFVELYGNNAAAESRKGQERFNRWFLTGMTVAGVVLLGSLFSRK

Structure (SMILES)	IC50 (BCL2L1/BAD) [µM]	inhibition [1]
CSCC[C@H](NC(=O)[C@H](CS)NC(=O)[C@H](CCCNC(=N)N)NC(=O)[C@H](CC(C)C)NC(=O)[C@H](CCC(=O)O)NC(=O)[C@H](CS)NC(=O)CNC(=O)[C@H](Cc1ccc(O)cc1)NC(=O)[C@H](CCCNC(=N)N)NC(C)=O)C(=O)N[C@@H](CO)C(=O)N[C@@H](CC(=O)O)C(=O)N[C@@H](CCC(=O)O)C(=O)N[C@@H](Cc1ccccc1)C(=O)N[C@H](C(=O)N[C@@H](CC(=O)O)C(=O)N[C@@H](CO)C(=O)N[C@@H](Cc1ccccc1)C(=O)N[C@@H](CCCCN)C(=O)N[C@@H](CCCCN)C(N)=O)C(C)C (Ac-RYGCELRCMSDEFVDSFKK-NH2)	6.8	–
CSCC[C@H](NC(=O)[C@H](CCCNC(=N)N)NC(=O)[C@H](CCCNC(=N)N)NC(=O)[C@H](CC(C)C)NC(=O)[C@H](CCC(=O)O)NC(=O)[C@H](CCCNC(=N)N)NC(=O)CNC(=O)[C@H](Cc1ccc(O)cc1)NC(=O)[C@H](CCCNC(=N)N)NC(C)=O)C(=O)N[C@@H](CS)C(=O)N[C@@H](CC(=O)O)C(=O)N[C@@H](CCC(=O)O)C(=O)N[C@@H](Cc1ccccc1)C(=O)N[C@@H](CS)C(=O)N[C@@H](CC(=O)O)C(=O)N[C@@H](CO)C(=O)N[C@@H](Cc1ccccc1)C(=O)N[C@@H](CCCCN)C(=O)N[C@@H](CCCCN)C(N)=O (Ac-RYGRELRRMCDEFCDSFKK-NH2)	2.9	–
CSCC[C@H](NC(=O)[C@H](CCCNC(=N)N)NC(=O)[C@H](CCCNC(=N)N)NC(=O)[C@H](CC(C)C)NC(=O)[C@H](CCC(=O)O)NC(=O)[C@H](CCCNC(=N)N)NC(=O)CNC(=O)[C@H](Cc1ccc(O)cc1)NC(=O)[C@H](CCCNC(=N)N)NC(C)=O)C(=O)N[C@@H](CO)C(=O)N[C@H]1CS2=S(C[C@@H](C(=O)N[C@@H](CO)C(=O)N[C@@H](Cc3ccccc3)C(=O)N[C@@H](CCCCN)C(=O)N[C@@H](CCCCN)C(N)=O)NC(=O)[C@H](C(C)C)NC(=O)[C@H](Cc3ccccc3)NC(=O)[C@H](CCC(=O)O)NC1=O)C(=O)NC2=O (stereo partly specified)	> 50	–
CSCC[C@@H]1NC(=O)[C@H](CCCNC(=N)N)NC(=O)[C@@H](NC(=O)[C@H](CC(C)C)NC(=O)[C@H](CCC(=O)O)NC(=O)[C@H](CCCNC(=N)N)NC(=O)CNC(=O)[C@H](Cc2ccc(O)cc2)NC(=O)[C@H](CCCNC(=N)N)NC(C)=O)CS2=S(C[C@@H](C(=O)N[C@@H](CCC(=O)O)C(=O)N[C@@H](Cc3ccccc3)C(=O)N[C@H](C(=O)N[C@@H](CC(=O)O)C(=O)N[C@@H](CO)C(=O)N[C@@H](Cc3ccccc3)C(=O)N[C@@H](CCCCN)C(=O)N[C@@H](CCCCN)C(N)=O)C(C)C)NC(=O)[C@H](CO)NC1=O)C(=O)NC2=O (stereo partly specified)	> 50	–
CSCC[C@H](NC(=O)[C@H](CCCNC(=N)N)NC(=O)[C@H](CS)NC(=O)[C@H](CC(C)C)NC(=O)[C@H](CCC(=O)O)NC(=O)[C@H](CCCNC(=N)N)NC(=O)[C@H](CS)NC(=O)[C@H](Cc1ccc(O)cc1)NC(=O)[C@H](CCCNC(=N)N)NC(C)=O)C(=O)N[C@@H](CO)C(=O)N[C@@H](CC(=O)O)C(=O)N[C@@H](CCC(=O)O)C(=O)N[C@@H](Cc1ccccc1)C(=O)N[C@H](C(=O)N[C@@H](CC(=O)O)C(=O)N[C@@H](CO)C(=O)N[C@@H](Cc1ccccc1)C(=O)N[C@@H](CCCCN)C(=O)N[C@@H](CCCCN)C(N)=O)C(C)C (Ac-RYCRELCRMSDEFVDSFKK-NH2)	11.8	–
CSCC[C@H](NC(=O)[C@@H]1CS2=S(C[C@H](NC(=O)CNC(=O)[C@H](Cc3ccc(O)cc3)NC(=O)[C@H](CCCNC(=N)N)NC(C)=O)C(=O)N[C@@H](CCC(=O)O)C(=O)N[C@@H](CC(C)C)C(=O)N[C@@H](CCCNC(=N)N)C(=O)N1)C(=O)NC2=O)C(=O)N[C@@H](CO)C(=O)N[C@@H](CC(=O)O)C(=O)N[C@@H](CCC(=O)O)C(=O)N[C@@H](Cc1ccccc1)C(=O)N[C@H](C(=O)N[C@@H](CC(=O)O)C(=O)N[C@@H](CO)C(=O)N[C@@H](Cc1ccccc1)C(=O)N[C@@H](CCCCN)C(=O)N[C@@H](CCCCN)C(N)=O)C(C)C (stereo partly specified)	> 50	–
CSCC[C@H](NC(=O)[C@H](CCCNC(=N)N)NC(=O)[C@H](CCCNC(=N)N)NC(=O)[C@H](CC(C)C)NC(=O)[C@H](CCC(=O)O)NC(=O)[C@H](CCCNC(=N)N)NC(=O)CNC(=O)[C@H](Cc1ccc(O)cc1)NC(=O)[C@H](CCCNC(=N)N)NC(=O)[C@H](CCC(N)=O)NC(=O)[C@H](C)NC(=O)[C@H](C)NC(=O)[C@H](Cc1c[nH]c2ccccc12)NC(=O)[C@H](CC(C)C)NC(=O)[C@H](CC(N)=O)NC(C)=O)C(=O)N[C@@H](CO)C(=O)N[C@@H](CC(=O)O)C(=O)N[C@@H](CCC(=O)O)C(=O)N[C@@H](Cc1ccccc1)C(=O)N[C@H](C(=O)N[C@@H](CC(=O)O)C(=O)N[C@@H](CO)C(=O)N[C@@H](Cc1ccccc1)C(=O)N[C@@H](CCCCN)C(=O)N[C@@H](CCCCN)C(N)=O)C(C)C	0.2	inactive
CSCC[C@H](NC(=O)[C@H](CCCNC(=N)N)NC(=O)[C@H](CS)NC(=O)[C@H](CC(C)C)NC(=O)[C@H](CCC(=O)O)NC(=O)[C@H](CCCNC(=N)N)NC(=O)CNC(=O)[C@H](Cc1ccc(O)cc1)NC(=O)[C@H](CCCNC(=N)N)NC(C)=O)C(=O)N[C@@H](CO)C(=O)N[C@@H](CS)C(=O)N[C@@H](CCC(=O)O)C(=O)N[C@@H](Cc1ccccc1)C(=O)N[C@H](C(=O)N[C@@H](CC(=O)O)C(=O)N[C@@H](CO)C(=O)N[C@@H](Cc1ccccc1)C(=O)N[C@@H](CCCCN)C(=O)N[C@@H](CCCCN)C(N)=O)C(C)C (Ac-RYGRELCRMSCEFVDSFKK-NH2)	> 50	–
CSCC[C@@H]1NC(=O)[C@@H](NC(=O)[C@H](CCCNC(=N)N)NC(=O)[C@H](CC(C)C)NC(=O)[C@H](CCC(=O)O)NC(=O)[C@H](CCCNC(=N)N)NC(=O)CNC(=O)[C@H](Cc2ccc(O)cc2)NC(=O)[C@H](CCCNC(=N)N)NC(C)=O)CS2=S(C[C@@H](C(=O)N[C@@H](Cc3ccccc3)C(=O)N[C@H](C(=O)N[C@@H](CC(=O)O)C(=O)N[C@@H](CO)C(=O)N[C@@H](Cc3ccccc3)C(=O)N[C@@H](CCCCN)C(=O)N[C@@H](CCCCN)C(N)=O)C(C)C)NC(=O)[C@H](CC(=O)O)NC(=O)[C@H](CO)NC1=O)C(=O)NC2=O (stereo partly specified)	2.4	inactive
CSCC[C@H](NC(=O)[C@H](CCCNC(=N)N)NC(=O)[C@H](CCCNC(=N)N)NC(=O)[C@H](CC(C)C)NC(=O)[C@H](CCC(=O)O)NC(=O)[C@H](CCCNC(=N)N)NC(=O)CNC(=O)[C@H](Cc1ccc(O)cc1)NC(=O)[C@H](CCCNC(=N)N)NC(C)=O)C(=O)N[C@@H](CO)C(=O)N[C@@H](CC(=O)O)C(=O)N[C@@H](CCC(=O)O)C(=O)N[C@@H](Cc1ccccc1)C(=O)N[C@H](C(=O)N[C@@H](CC(=O)O)C(=O)N[C@@H](CO)C(=O)N[C@@H](Cc1ccccc1)C(=O)N[C@@H](CCCCN)C(=O)N[C@@H](CCCCN)C(N)=O)C(C)C (Ac-RYGRELRRMSDEFVDSFKK-NH2)	3.6	inactive
CSCC[C@H](NC(=O)[C@H](CS)NC(=O)[C@H](CCCNC(=N)N)NC(=O)[C@H](CC(C)C)NC(=O)[C@H](CCC(=O)O)NC(=O)[C@H](CCCNC(=N)N)NC(=O)CNC(=O)[C@H](Cc1ccc(O)cc1)NC(=O)[C@H](CCCNC(=N)N)NC(C)=O)C(=O)N[C@@H](CO)C(=O)N[C@@H](CC(=O)O)C(=O)N[C@@H](CS)C(=O)N[C@@H](Cc1ccccc1)C(=O)N[C@H](C(=O)N[C@@H](CC(=O)O)C(=O)N[C@@H](CO)C(=O)N[C@@H](Cc1ccccc1)C(=O)N[C@@H](CCCCN)C(=O)N[C@@H](CCCCN)C(N)=O)C(C)C (Ac-RYGRELRCMSDCFVDSFKK-NH2)	6.9	inactive
CSCC[C@H](NC(=O)[C@H](CCCNC(=N)N)NC(=O)[C@H](CCCNC(=N)N)NC(=O)[C@H](CC(C)C)NC(=O)[C@@H]1CS2=S(C[C@H](NC(C)=O)C(=O)N[C@@H](Cc3ccc(O)cc3)C(=O)NCC(=O)N[C@@H](CCCNC(=N)N)C(=O)N1)C(=O)NC2=O)C(=O)N[C@@H](CO)C(=O)N[C@@H](CC(=O)O)C(=O)N[C@@H](CCC(=O)O)C(=O)N[C@@H](Cc1ccccc1)C(=O)N[C@H](C(=O)N[C@@H](CC(=O)O)C(=O)N[C@@H](CO)C(=O)N[C@@H](Cc1ccccc1)C(=O)N[C@@H](CCCCN)C(=O)N[C@@H](CCCCN)C(N)=O)C(C)C (stereo partly specified)	5.5	–
